# Activity calls are given as the source filed them. No cut-off for these calls is given here.
# Experiments:
# Assay type in all cases: functional, cell-based
# HCT-8 = assay: Cytotoxicity against human HCT8 cells by MTT assay
# Bel-7402 = assay: Cytotoxicity against human Bel7402 cells by MTT assay
# BGC-823 = assay: Cytotoxicity against human BGC823 cells by MTT assay
# A549 = assay: Cytotoxicity against human A549 cells by MTT assay
# A2780 = assay: Cytotoxicity against human A2780 cells by MTT assay
# HepG2 = assay: Hepatoprotective activity against N-acetyl-p-aminophenol-induced toxicity in human HepG2 cells at 10 uM after 48 hrs by MTT assay
# How it was run: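 HepG2 cells kept in DMEM with 10% fetal calf serum plus penicillin/streptomycin at 37 °C, 5% CO2, passaged with 0.25% trypsin/0.02% EDTA. After seeding and overnight incubation, 10 μM test sample added together with APAP (8 mM final) for 48 h. MTT (0.5 mg/mL) added for 4 h, formazan dissolved in DMSO, absorbance at 570 nm. Bicyclol 10 μM as positive control; mean ± SD, n = 3.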
SMILES,IC50 (HCT-8),IC50 (Bel-7402),IC50 (BGC-823),IC50 (A549),IC50 (A2780),Activity (HepG2)
Cc1ccc(C(C)C)c2c1[C@H](O)C[C@@](C)(O)[C@H]2O [CALAMUSIN H],> 10 µM,> 10 µM,> 10 µM,> 10 µM,> 10 µM,
C[C@]1(O)CC[C@H](O)[C@@]2(C)CCC(=O)C=C12 [CALAMUSIN I],> 10 µM,> 10 µM,> 10 µM,> 10 µM,> 10 µM,Active
CC(C)=C1C(=O)C[C@@H](C)[C@@]2(O)CC[C@H](C)C(=O)[C@@H]12 [CALAMUSIN G],> 10 µM,> 10 µM,> 10 µM,> 10 µM,> 10 µM,Active
CC(C)[C@]1(O)C(=O)C[C@H](C)[C@@]12CC[C@](C)(O)C(=O)C2,> 10 µM,> 10 µM,> 10 µM,> 10 µM,> 10 µM,Active
C[C@@H]1C(=O)CC[C@@H](C)[C@]2(O)C=C(C(C)(C)O)C(=O)[C@@H]12 [CALAMUSIN A],> 10 µM,> 10 µM,> 10 µM,> 10 µM,> 10 µM,
CC1=C[C@@H](O)[C@@]2(CC1=O)[C@@H](C(C)C)C(=O)C[C@@H]2C (relative stereo),> 10 µM,> 10 µM,> 10 µM,> 10 µM,> 10 µM,
CC1=C[C@H](O)[C@]2(CC1=O)[C@H](C)CC(=O)[C@H]2C(C)C [CALAMUSIN E],> 10 µM,> 10 µM,> 10 µM,> 10 µM,> 10 µM,
CC1=CCC23OC(C(C)(C)O)(CC12O)C(=O)C=C3C (racemic),> 10 µM,> 10 µM,> 10 µM,> 10 µM,> 10 µM,Active
C[C@@H]1CC[C@]2(O)O[C@]13C=C(C(C)(C)O)C(=O)[C@H]3[C@@H]2C [CALAMUSIN B],> 10 µM,> 10 µM,> 10 µM,> 10 µM,> 10 µM,
